Measured values collected from several papers.
Compare with care: the assays were run in different laboratories.
SIRT2: NAD-dependent protein deacetylase sirtuin-2 (SIRT2, Homo sapiens, UniProt Q8IXJ6)
AMY2: Pancreatic alpha-amylase (AMY2, Sus scrofa, UniProt P00690)
HSD11B2: 11-beta-hydroxysteroid dehydrogenase type 2 (HSD11B2, Homo sapiens, UniProt P80365)
Hydroxyacylglutathione hydrolase, mitochondrial: Hydroxyacylglutathione hydrolase, mitochondrial (Homo sapiens, UniProt Q16775)
Maoa: Amine oxidase [flavin-containing] A (Maoa, Rattus norvegicus, UniProt P21396)

`CC(=S)NCCCC[C@H](NC(=O)OCc1ccccc1)C(=O)N[C@@H](Cc1c[nH]c2ccccc12)C(=O)N[C@@H](CCCCN)C(N)=O` has an inhibition of 36% (SIRT2; enzyme activity; inhibitor; 1 µM).
`CCCN(O)N=Nc1ccc(S(=O)(=O)Nc2cc(C)on2)cc1` gave an inhibition of 31.6% (AMY2; enzyme activity; inhibitor; 120 µg/mL).
The inhibition of `CC/C(=N\NC(=O)NCc1cccc(O)c1)c1ccc(O)c(C)c1O` is reported as -0.1% (Fibroblast growth factor receptor 3 (FGFR3, Homo sapiens, UniProt P22607, V555L); enzyme activity; inhibitor; 0.1 µM).
With `CC(=S)NCCCC[C@H](NC(=O)OCc1ccccc1)C(=O)N[C@@H](Cc1c[nH]c2ccccc12)C(=O)N[C@@H](CCCNC(=N)N)C(N)=O` the inhibition was 20% (SIRT2; enzyme activity; inhibitor; 1 µM).
For `COc1cc(C=Cc2cc(-c3ccc(N(C)C)cc3)nc(O)n2)ccc1O`, the inhibition was 60% (AMY2; enzyme activity; inhibitor; absorbance; 2.5 µg/mL).
For `CC(C)c1c(C(=O)Nc2ccccc2)c(-c2ccccc2)c(-c2ccc(F)cc2)n1CC[C@@H](O)C[C@@H](O)CC(=O)O`, the inhibition was less than 40% (HSD11B2; enzyme activity; inhibitor; 20 µM; lysate).
For `Cc1ccc(N(O)N=Nc2ccc(S(=O)(=O)Nc3cc(C)on3)cc2)cc1`, the inhibition was 68.4% (AMY2; enzyme activity; inhibitor; 240 µg/mL).
`O=C(O)CN1CCN(CC(=O)O)CCN(CC(=O)O)CC1` has an inhibition of 5.98% (Hydroxyacylglutathione hydrolase, mitochondrial; cell-free assay; 500 µM).
With `C=C(CC)C(=O)c1ccc(OCC(=O)O)c(Cl)c1Cl` the inhibition was less than 40% (HSD11B2; enzyme activity; inhibitor; 20 µM; lysate).
For `CCCC(=S)NCCCC[C@H](NS(C)(=O)=O)C(=O)N[C@H](C)C(=O)N[C@@H](CCCNC(=N)N)C(N)=O`, the inhibition was 31% (SIRT2; enzyme activity; inhibitor; 10 µM).
With `COc1cc(C=CC(=O)CC(c2ccc([N+](=O)[O-])cc2)n2ccnc2)ccc1O` (centres unmarked) the inhibition was 87.6% (AMY2; enzyme activity; inhibitor; absorbance; 10 µg/mL).
For `CN(CCOc1ccc(CC2SC(=O)NC2=O)cc1)c1ccccn1` (centres unmarked), the inhibition was less than 40% (HSD11B2; enzyme activity; inhibitor; 20 µM; lysate).
`C[C@H]1O[C@H](O[C@H]2[C@H](O)[C@@H](O)[C@@H](O[C@H]3[C@H](O)[C@@H](O)C(O)O[C@@H]3CO)O[C@@H]2CO)[C@H](O)[C@@H](O)[C@@H]1N[C@H]1C=C(CO)[C@@H](O)[C@H](O)[C@H]1O` (some centres unmarked) gave an inhibition of 84.7% (AMY2; enzyme activity; inhibitor; 150 µg/mL).
The inhibition of `CCOCCOCCNC(=S)NCCCC[C@H](NS(C)(=O)=O)C(=O)N[C@H](C)C(=O)N[C@@H](CCCNC(=N)N)C(N)=O` is reported as 16% (SIRT2; enzyme activity; inhibitor; 100 µM).
`CN1CC(Oc2cnc(C#N)cc2-c2ccn3nc(NC(=O)C4CC4)cc3c2)C1` gave an inhibition of -4% (Receptor-interacting serine/threonine-protein kinase 1 (RIPK1, Homo sapiens, UniProt Q13546); enzyme activity; inhibitor; 1 µM).
`Cc1cccc(N(O)N=Nc2ccc(S(=O)(=O)Nc3onc(C)c3C)cc2)c1` gave an inhibition of 36.8% (AMY2; enzyme activity; inhibitor; 180 µg/mL).
For `CCCCNC(=S)NCCCC[C@H](NS(=O)(=O)c1cccc(F)c1)C(=O)N[C@@H](Cc1c[nH]c2ccccc12)C(=O)NC1CCC1`, the inhibition was 32% (SIRT2; enzyme activity; inhibitor; 1 µM).
With `COc1cc(NC(C)=O)c(Cl)cc1C(=O)Nc1nccs1` the inhibition was 14.4% (Maoa; cell-free assay; 10 µM).
`Cn1c(CNC(=S)NCCCC[C@H](NS(=O)(=O)c2cccc(F)c2)C(=O)N[C@@H](Cc2c[nH]c3ccccc23)C(=O)NC2CCC2)n[nH]c1=S` has an inhibition of 43% (SIRT2; enzyme activity; inhibitor; 30 µM).
For `Oc1cccc(Nc2nc(-c3ccc(F)cc3F)cs2)c1`, the inhibition was 14.4% (Maoa; cell-free assay; 10 µM).
With `COc1cc(C=CC(=O)CC(c2ccc(N(C)C)cc2)n2ccnc2)ccc1O` (centres unmarked) the inhibition was 77% (AMY2; enzyme activity; inhibitor; absorbance; 5 µg/mL).
With `Cc1noc(NS(=O)(=O)c2ccc(N=NN(O)c3ccccc3)cc2)c1C` the inhibition was 73.7% (AMY2; enzyme activity; inhibitor; 300 µg/mL).
The inhibition of `CCCCCCCCCCCCCC(=O)NNCCC[C@H](NC(=O)OCc1ccccc1)C(=O)N[C@@H](Cc1c[nH]c2ccccc12)C(=O)NC(C)C` is reported as 19% (SIRT2; enzyme activity; inhibitor; 100 µM).
`CN(O)N=Nc1ccc(S(=O)(=O)Nc2nccs2)cc1` has an inhibition of 78.9% (AMY2; enzyme activity; inhibitor; 300 µg/mL).
`COc1cc(C=Cc2cc(-c3ccccc3)nc(O)n2)ccc1O` has an inhibition of 58.1% (AMY2; enzyme activity; inhibitor; absorbance; 1.25 µg/mL).
`Cc1ccc(N(O)N=Nc2ccc(S(=O)(=O)Nc3onc(C)c3C)cc2)cc1` has an inhibition of 21.1% (AMY2; enzyme activity; inhibitor; 60 µg/mL).
With `c1ccc(CN(CCN(Cc2ccccn2)Cc2ccccn2)Cc2ccccn2)nc1` the inhibition was 47.6% (Hydroxyacylglutathione hydrolase, mitochondrial; cell-free assay; 100 µM).
For `Cc1cc(NS(=O)(=O)c2ccc(N=NN(O)c3ccccc3)cc2)no1`, the inhibition was 52.6% (AMY2; enzyme activity; inhibitor; 180 µg/mL).
With `O=C(NC1CCC1)[C@H](Cc1c[nH]c2ccccc12)NC(=O)[C@H](CCCCNC(=S)NCc1n[nH]c(=S)o1)NS(=O)(=O)c1cccc(F)c1` the inhibition was 11% (SIRT2; enzyme activity; inhibitor; 30 µM).
